pEC50: −log10 of the molar value.
Tests used:
[1] = tested on: Escherichia coli; assay: Inhibition of Escherichia coli MetAP at 25 uM after 20 mins by HPLC analysis
Summary of the method: (§1)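 Endpoint assay. Enzyme (50 nM) was preincubated with 25 μM compound for 20 min at 37 °C in 50 mM Tris pH 7.5, 100 mM NaCl, 100 μM CoCl2, 0.075% BSA. MGMM substrate (400 μM) was then added for 15 min (human MetAP-1) or 20 min (E. coli MetAP). Reactions were stopped with TFA. GMM product was quantified by RP-HPLC, UV 214 nm. Triplicate.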

[2] = tested on: HeLa; assay: Cytotoxicity against human HeLa cells assessed as reduction in cell viability after 24 hrs by CellTiter-Blue assay; assay type: cell-based
Summary of the method: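 HeLa cells seeded in triplicate at 5×10^3 cells/well and grown 24 h at 37 °C/5% CO2. Compounds at varying concentrations were added as a 2x stock in phenol-red-free DMEM with FBS, penicillin/streptomycin, sodium pyruvate and L-glutamine, then left 24 h. Medium was replaced with CellTiter-Blue medium for 3 h. A570/A610 was read after background subtraction, as % of untreated controls; EC50 derived.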

[3] = target: Methionine aminopeptidase 1 (Homo sapiens) (UniProt P53582); assay: Inhibition of human MetAP at 25 uM after 20 mins by HPLC analysis; summary of the method: as §1
[4] = tested on: Escherichia coli; assay: Inhibition of wild-type Escherichia coli MurE compound preincubated for 10 mins before substrate addition at 25 uM measured after 15 mins by LC-MS method
Summary of the method: (§2)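 E. coli wild-type enzyme (4 nM) was preincubated with 25 μM compound for 10 min at 37 °C. Enzymatically generated nucleotide-sugar substrate (~200 μM) plus ATP (~200 μM), or NADPH 200 μM for MurB, was added for 10 min. Reactions were started with amino-acid cosubstrate (MurC–F) or EP-UNAG (MurB), run 15 min at 37 °C, and quenched with formic acid. Product was measured by negative-ESI LC-MS EIC peak area. MgCl2: MurC 10, MurD/E 2, MurF 5 mM; MurB had 5 mM KCl. All in 50 mM NH4HCO3, 0.07% BSA, 1% DMSO; triplicate.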

[5] = tested on: Escherichia coli; assay: Inhibition of wild-type Escherichia coli MurA compound preincubated for 10 mins before substrate addition at 25 uM measured after 15 mins by LC-MS method
[6] = target: Genome polyprotein (dengue virus type 2) (UniProt P12823); assay: Inhibition of Dengue virus serotype 2 NS2B-NS3 protease at 50 uM
[7] = target: Prothrombin (Bos taurus) (UniProt P00735); assay: Inhibition of Bovine thrombin using Boc-Val-Pro-Arg-AMC as substrate compound preincubated at 25 uM for 15 mins by fluorescence assay
Summary of the method: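 Bovine thrombin (final 10 nM) was preincubated 15 min with 25 μM compound in 50 mM Tris-HCl pH 7.5, 150 mM NaCl, 0.05% Tween 20. The reaction was started with Boc-Val-Pro-Arg-AMC (50 μM final). Fluorescence (ex 355/em 460 nm) was monitored continuously for 10 min; activity taken as slope (RFU/s). Triplicate.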

[8] = tested on: Escherichia coli; assay: Inhibition of wild-type Escherichia coli MurC compound preincubated for 10 mins before substrate addition at 25 uM measured after 15 mins by LC-MS method; summary of the method: as §2
[9] = tested on: Escherichia coli; assay: Inhibition of wild-type Escherichia coli MurB compound preincubated for 10 mins before substrate addition at 25 uM measured after 15 mins by LC-MS method; summary of the method: as §2
[10] = tested on: Escherichia coli; assay: Inhibition of wild-type Escherichia coli MurD compound preincubated for 10 mins before substrate addition at 25 uM measured after 15 mins by LC-MS method; summary of the method: as §2
[11] = tested on: Escherichia coli; assay: Inhibition of wild-type Escherichia coli MurF compound preincubated for 10 mins before substrate addition at 25 uM measured after 15 mins by LC-MS method; summary of the method: as §2
[12] = target: Genome polyprotein (West Nile virus) (UniProt P06935); assay: Inhibition of West Nile virus NS2B-NS3 protease at 50 uM
Genome polyprotein (West Nile virus), sequence (P06935 whole entry): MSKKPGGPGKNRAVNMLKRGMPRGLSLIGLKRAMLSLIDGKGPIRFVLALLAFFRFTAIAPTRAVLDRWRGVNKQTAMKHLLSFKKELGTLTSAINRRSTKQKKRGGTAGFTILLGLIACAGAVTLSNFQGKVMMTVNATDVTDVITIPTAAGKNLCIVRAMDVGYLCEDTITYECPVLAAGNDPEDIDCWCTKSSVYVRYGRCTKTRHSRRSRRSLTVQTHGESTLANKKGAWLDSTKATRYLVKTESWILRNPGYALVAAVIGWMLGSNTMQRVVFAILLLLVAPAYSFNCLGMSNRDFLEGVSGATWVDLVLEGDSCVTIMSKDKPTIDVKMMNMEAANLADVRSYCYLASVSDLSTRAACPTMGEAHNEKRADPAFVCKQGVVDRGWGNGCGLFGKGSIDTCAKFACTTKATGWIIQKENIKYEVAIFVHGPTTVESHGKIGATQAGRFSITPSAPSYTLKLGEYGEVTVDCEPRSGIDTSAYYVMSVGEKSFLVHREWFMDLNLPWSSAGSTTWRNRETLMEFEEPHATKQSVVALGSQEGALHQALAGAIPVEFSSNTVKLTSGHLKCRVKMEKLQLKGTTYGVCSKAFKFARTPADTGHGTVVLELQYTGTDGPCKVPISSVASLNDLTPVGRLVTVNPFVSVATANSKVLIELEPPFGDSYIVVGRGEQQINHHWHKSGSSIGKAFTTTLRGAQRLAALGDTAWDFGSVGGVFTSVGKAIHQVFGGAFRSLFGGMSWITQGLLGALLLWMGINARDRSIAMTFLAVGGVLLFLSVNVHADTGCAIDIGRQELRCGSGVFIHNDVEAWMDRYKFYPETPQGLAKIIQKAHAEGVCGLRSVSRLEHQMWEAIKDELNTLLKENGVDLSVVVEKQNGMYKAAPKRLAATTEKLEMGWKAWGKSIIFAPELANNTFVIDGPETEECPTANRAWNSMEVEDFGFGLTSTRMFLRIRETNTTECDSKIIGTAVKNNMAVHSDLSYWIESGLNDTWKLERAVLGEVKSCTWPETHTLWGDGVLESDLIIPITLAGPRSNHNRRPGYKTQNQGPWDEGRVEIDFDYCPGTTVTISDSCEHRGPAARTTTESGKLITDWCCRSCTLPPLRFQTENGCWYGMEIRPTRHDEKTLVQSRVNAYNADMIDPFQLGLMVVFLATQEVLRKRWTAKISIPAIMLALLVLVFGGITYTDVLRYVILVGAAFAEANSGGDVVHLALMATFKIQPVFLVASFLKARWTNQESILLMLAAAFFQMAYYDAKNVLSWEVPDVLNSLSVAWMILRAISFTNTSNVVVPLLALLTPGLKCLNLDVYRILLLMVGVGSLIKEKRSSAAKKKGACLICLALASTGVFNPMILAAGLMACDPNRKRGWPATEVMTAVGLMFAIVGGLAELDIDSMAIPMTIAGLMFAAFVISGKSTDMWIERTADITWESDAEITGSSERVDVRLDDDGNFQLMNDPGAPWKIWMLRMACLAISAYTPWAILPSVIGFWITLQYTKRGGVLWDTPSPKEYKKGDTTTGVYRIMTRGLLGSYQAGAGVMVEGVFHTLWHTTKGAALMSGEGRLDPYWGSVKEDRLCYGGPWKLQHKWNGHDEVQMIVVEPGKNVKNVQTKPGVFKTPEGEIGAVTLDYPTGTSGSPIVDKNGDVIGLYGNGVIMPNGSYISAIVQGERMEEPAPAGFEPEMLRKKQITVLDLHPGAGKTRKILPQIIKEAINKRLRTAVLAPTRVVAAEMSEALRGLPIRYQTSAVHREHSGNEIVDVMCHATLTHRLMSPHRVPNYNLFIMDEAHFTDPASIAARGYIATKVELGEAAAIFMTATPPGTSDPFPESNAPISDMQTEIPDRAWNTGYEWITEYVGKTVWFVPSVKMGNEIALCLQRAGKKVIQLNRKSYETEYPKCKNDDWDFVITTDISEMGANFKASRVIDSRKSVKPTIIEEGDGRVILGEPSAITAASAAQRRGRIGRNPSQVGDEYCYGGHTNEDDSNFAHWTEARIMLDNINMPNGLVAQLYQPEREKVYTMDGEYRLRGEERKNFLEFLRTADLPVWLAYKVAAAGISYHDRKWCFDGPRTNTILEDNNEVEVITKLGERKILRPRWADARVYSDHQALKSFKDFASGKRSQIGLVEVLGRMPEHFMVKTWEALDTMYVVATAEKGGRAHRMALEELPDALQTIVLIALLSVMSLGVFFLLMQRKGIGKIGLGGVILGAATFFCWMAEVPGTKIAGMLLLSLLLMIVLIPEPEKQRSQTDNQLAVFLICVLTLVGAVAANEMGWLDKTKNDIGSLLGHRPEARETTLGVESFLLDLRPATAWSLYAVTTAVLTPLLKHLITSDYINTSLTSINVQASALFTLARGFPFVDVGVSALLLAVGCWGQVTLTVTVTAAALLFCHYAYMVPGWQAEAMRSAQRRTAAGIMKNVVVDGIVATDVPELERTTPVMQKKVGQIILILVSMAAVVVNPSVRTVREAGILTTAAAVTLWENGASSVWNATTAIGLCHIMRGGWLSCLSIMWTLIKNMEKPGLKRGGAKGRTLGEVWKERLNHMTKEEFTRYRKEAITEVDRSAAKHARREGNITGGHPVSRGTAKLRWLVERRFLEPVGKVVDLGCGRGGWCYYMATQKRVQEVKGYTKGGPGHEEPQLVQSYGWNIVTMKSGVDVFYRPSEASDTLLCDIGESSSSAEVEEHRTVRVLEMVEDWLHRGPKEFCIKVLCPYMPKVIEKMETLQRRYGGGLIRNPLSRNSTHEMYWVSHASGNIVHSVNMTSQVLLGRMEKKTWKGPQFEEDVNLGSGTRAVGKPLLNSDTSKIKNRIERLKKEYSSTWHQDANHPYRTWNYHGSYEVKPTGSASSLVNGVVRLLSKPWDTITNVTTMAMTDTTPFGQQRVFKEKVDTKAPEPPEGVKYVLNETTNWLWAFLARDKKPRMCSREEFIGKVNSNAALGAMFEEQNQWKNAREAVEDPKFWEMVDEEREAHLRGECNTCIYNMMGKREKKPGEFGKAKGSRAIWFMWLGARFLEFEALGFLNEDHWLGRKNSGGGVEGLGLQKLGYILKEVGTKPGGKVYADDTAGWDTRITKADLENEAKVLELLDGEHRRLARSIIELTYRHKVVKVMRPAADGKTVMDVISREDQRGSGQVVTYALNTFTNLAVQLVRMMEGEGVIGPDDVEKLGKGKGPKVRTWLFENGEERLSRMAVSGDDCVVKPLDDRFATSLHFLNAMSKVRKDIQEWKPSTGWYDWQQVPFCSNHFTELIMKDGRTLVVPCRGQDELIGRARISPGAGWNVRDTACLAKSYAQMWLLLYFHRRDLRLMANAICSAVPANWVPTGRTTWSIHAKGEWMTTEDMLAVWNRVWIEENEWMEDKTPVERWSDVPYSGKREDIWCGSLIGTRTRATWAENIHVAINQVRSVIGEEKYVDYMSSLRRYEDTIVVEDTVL

[13] = GSH reactivity of the compound assessed as adducts formation by RP-HPLC analysis
Summary of the method: (§3)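 Fresh aqueous glutathione (10 mM solution) was added to 50 mM Tris-maleate buffer, pH 7.5. The reaction was started with compound from 10 mM DMSO stock (final 250 μM). Mixtures were followed by reversed-phase HPLC on an ODS column with a gradient to 100% B; rate constants are given in l·mol⁻¹·s⁻¹.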

[14] = GSH reactivity of the compound assessed as adducts formation meaured over 3 hrs by RP-HPLC analysis; summary of the method: as §3

inhibition [1] [%]	inhibition [3] [%]	inhibition [4] [%]	inhibition [5] [%]	inhibition [6] [%]	inhibition [7] [%]	inhibition [8] [%]	inhibition [9] [%]	inhibition [10] [%]	inhibition [11] [%]	inhibition [12] [%]	Compound	pEC50 [2]	Activity [13] [L/mol/s]	Activity [14] [%]
< 15	22	< 15	16	< 15	< 15	< 15	< 15	< 15	< 15	< 15	C=CCNc1ccccc1	< 4.00	< 0.1	
< 15	17	< 15	< 15	< 15	< 15	< 15	< 15	< 15	< 15	< 15	C=CC(=O)NC1CCCC1		< 0.1	< 5
< 15	< 15	< 15	< 15	< 15	< 15	< 15	19	< 15	< 15	< 15	C=CCNCCCC	< 4.00	< 0.1	
< 15	< 15	< 15	< 15	< 15	< 15	< 15	< 15	< 15	< 15	18	CCCCC(NC(=O)CC#N)C(=O)OC (configuration not stated)		< 0.1	
< 15	< 15	< 15	< 15	17	< 15	< 15	< 15	< 17	< 15	18	N#CCNC(=O)/C=C/c1ccccc1	< 4.00	< 0.1	
< 15	< 15	< 15	< 15	< 15	< 15	< 15	< 15	< 15	< 15	18	N#CCC(=O)NCc1ccccc1		< 0.1	
< 15	< 15	< 15	< 15	< 15	< 15	< 15	< 15	< 15	< 15	< 15	C=CCNC		< 0.1	
< 15	< 15	< 15	< 15	< 15	< 15	< 15	< 15	< 15	< 15	< 15	COc1ccc(NC(=O)CCl)cc1		< 0.1	
< 15	< 15	< 15	< 15	< 15	< 15	< 15	17	< 15	< 15	< 15	C=CCNc1ccc(F)cc1		< 0.1	
< 15	< 15	< 15	< 15	< 15	< 15	< 15	< 15	< 15	< 15	< 15	CCCCNC(=O)CC#N	< 4.00	< 0.1	
< 15	< 15	16	< 15	< 15	< 15	< 15	< 15	< 15	< 15	< 15	N#CCC(=O)NC1CCCC1		< 0.1	
< 15	< 15	< 15	< 15	< 15	< 15	< 15	< 15	< 15	< 15	< 15	O=C(CCl)Nc1ccc([N+](=O)[O-])cc1		< 0.1	
< 15	< 15	< 15	< 15	< 15	< 15	< 15	< 15	< 15	< 15	< 15	N#CCC(=O)Nc1ccc([N+](=O)[O-])cc1		< 0.1	
< 15	< 15	< 15	< 15	< 15	< 15	< 15	17	< 15	< 15	23	N#CCNC(=O)c1ccccc1	< 4.00	< 0.1	
< 15	< 15	< 15	< 15	< 15	< 15	< 15	< 15	< 15	< 15	< 15	C=CCNC(CCCC)C(=O)OC (configuration not stated)		< 0.1	

Compound	inhibition [1] [%]	inhibition [3] [%]	inhibition [4] [%]	inhibition [5] [%]	inhibition [6] [%]	inhibition [7] [%]	inhibition [8] [%]	inhibition [9] [%]	inhibition [10] [%]	inhibition [11] [%]	inhibition [12] [%]	pEC50 [2]	Activity [13] [L/mol/s]	Activity [14] [%]
O=C(CCl)NC1CCCC1	< 15	< 15	< 15	< 15	< 15	< 15	< 15	< 15	< 15	< 15	< 15		< 0.1	
CCCCNC(=O)CCl	< 15	< 15	15	< 15	< 15	< 15	< 15	< 15	< 15	< 15	< 15	< 4.00	< 0.1	
Cc1ccc(NC(=O)CCl)cc1	< 15	< 15	< 15	< 15	< 15	< 15	< 15	< 15	< 15	< 15	< 15		< 0.1	
C=CCNC1CCCC1	< 15	< 15	< 15	< 15	< 15	< 15	< 15	17	< 15	< 15	< 15		< 0.1	
O=C(CCl)Nc1ccc(F)cc1	< 15	< 15	< 15	< 15	< 15	< 15	< 15	< 15	< 15	< 15	< 15		< 0.1	

From ChEMBL document CHEMBL3352149, “Promiscuity and selectivity in covalent enzyme inhibition: a systematic study of electrophilic fragments” (J Med Chem, 2014)
